# According to ChEMBL document CHEMBL4842372, “Discovery of ARD-2585 as an Exceptionally Potent and Orally Active PROTAC Degrader of Androgen Receptor for the Treatment of Advanced Prostate Cancer” (J Med Chem, 2021):
# Active and inactive are the calls of the source. No cut-off for these calls is given here.
# Tests used:
# [1] = Drug distribution in CB17:SCID mouse xenografted with human VCaP cells assessed as prostate gland to plasma ratio at 20 mg/kg, po measured at 24 hrs by LCMS analysis; format: ADME, organism-based
# Method in brief: (§1)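 Tumor-bearing male CB17 SCID mice (VCaP xenografts) given one 20 mg/kg oral dose in 100% PEG200, three mice per time point; plasma, tumor, liver, kidney, prostate and heart taken at 1, 6 and 24 h; tissues homogenised in water/acetonitrile, protein precipitated with cold acetonitrile, drug quantified by LC–MS/MS; ratios are tissue over plasma level.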
# [2] = Drug distribution in prostate gland of CB17:SCID mouse xenografted with human VCaP cells at 20 mg/kg, po measured at 1 hrs by LCMS analysis; format: ADME, organism-based; settings: read-out: Drug uptake; method in brief: as §1
# [3] = Drug distribution in heart of CB17:SCID mouse xenografted with human VCaP cells at 20 mg/kg, po measured at 24 hrs by LCMS analysis; format: ADME, organism-based; settings: read-out: Drug uptake; method in brief: as §1
# [4] = Potency index, ratio of ARV-110 IC50 to compound IC50 for reduction in AR degradation human MDA-PCa-2b cells after 24 hrs by Western blot analysis relative to control; format: functional
# [5] = target: T1, Protein cereblon/Androgen receptor (Homo sapiens, UniProt P10275+Q96SW2); assay: Protac activity at CRBN/AR in human VCaP cells assessed as reduction in AR protein level at 100 nM after 3 hrs in presence of MG-132 by Western blot analysis
# T1 sequence (P10275 whole entry, looked up): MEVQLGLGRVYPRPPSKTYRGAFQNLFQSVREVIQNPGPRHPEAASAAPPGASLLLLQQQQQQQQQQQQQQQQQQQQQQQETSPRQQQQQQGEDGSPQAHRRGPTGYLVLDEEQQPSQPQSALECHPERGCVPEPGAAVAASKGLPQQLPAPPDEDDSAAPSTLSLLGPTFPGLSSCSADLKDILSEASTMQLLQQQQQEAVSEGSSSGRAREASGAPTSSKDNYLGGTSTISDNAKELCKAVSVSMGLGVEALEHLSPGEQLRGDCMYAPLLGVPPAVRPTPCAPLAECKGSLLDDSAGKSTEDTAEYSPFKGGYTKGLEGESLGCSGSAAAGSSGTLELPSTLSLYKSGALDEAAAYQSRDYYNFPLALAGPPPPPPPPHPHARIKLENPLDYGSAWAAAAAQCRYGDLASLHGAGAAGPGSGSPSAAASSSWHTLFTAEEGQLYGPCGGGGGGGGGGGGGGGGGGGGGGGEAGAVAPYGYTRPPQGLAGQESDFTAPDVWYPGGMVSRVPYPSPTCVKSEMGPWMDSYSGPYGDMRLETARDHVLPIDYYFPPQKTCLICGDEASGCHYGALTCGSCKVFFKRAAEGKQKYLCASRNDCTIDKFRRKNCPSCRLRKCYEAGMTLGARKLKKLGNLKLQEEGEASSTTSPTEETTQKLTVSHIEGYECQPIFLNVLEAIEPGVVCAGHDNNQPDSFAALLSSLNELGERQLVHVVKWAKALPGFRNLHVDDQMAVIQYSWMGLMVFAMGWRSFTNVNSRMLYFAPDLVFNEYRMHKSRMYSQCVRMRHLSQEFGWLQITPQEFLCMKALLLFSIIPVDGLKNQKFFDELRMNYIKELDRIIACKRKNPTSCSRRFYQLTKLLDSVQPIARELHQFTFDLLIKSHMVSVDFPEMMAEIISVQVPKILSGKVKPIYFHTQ
# T1 sequence (Q96SW2 whole entry, looked up): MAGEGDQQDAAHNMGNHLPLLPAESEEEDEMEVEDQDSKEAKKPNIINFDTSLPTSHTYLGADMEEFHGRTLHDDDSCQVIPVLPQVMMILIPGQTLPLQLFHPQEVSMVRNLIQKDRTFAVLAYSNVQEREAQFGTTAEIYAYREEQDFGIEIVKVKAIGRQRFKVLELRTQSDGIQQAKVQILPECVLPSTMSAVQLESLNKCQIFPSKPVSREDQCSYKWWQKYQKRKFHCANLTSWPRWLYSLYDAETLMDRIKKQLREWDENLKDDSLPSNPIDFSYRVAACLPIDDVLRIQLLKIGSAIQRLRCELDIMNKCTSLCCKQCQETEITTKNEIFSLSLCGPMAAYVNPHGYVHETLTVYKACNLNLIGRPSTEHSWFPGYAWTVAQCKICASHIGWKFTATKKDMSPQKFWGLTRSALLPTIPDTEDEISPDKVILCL
# [6] = Drug distribution in plasma of CB17:SCID mouse xenografted with human VCaP cells at 20 mg/kg, po measured at 1 hrs by LCMS analysis; format: ADME, organism-based; method in brief: as §1
# [7] = Drug distribution in tumor of CB17:SCID mouse xenografted with human VCaP cells at 20 mg/kg, po measured at 1 hrs by LCMS analysis; format: ADME, organism-based, Neoplasm; settings: read-out: Drug uptake; method in brief: as §1
# [8] = target: T1, Protein cereblon/Androgen receptor; assay: Protac activity at CRBN/AR in human VCaP cells assessed as maximal AR degradation at 0.1 nM after 24 hrs by Western blot analysis relative to control; format: cell-based
# Method in brief: (§2)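 Western blot of AR after 24 h exposure to a concentration series in ATCC-derived cells, all with 10% FBS at 37 °C and 5% CO2: LNCaP and 22Rv1 in RPMI1640, VCaP in DMEM with Glutamax, MDA-PCa-2b in F-12K. Lysis in RIPA with protease and phosphatase inhibitors, then 4–12% SDS-PAGE and PVDF transfer. Band minus background is normalised to GAPDH.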
# [9] = system: Protein cereblon/Androgen receptor (Homo sapiens), P10275+Q96SW2 [T878A]; assay: Protac activity at CRBN/AR T878A mutant in human LNCaP cells assessed as reduction in AR protein level at 100 nM after 3 hrs in presence of MLN4924 by Western blot analysis
# [10] = Drug distribution in liver of CB17:SCID mouse xenografted with human VCaP cells at 20 mg/kg, po measured at 1 hrs by LCMS analysis; format: ADME, organism-based; settings: read-out: Drug uptake; method in brief: as §1
# [11] = Drug distribution in CB17:SCID mouse xenografted with human VCaP cells assessed as liver to plasma ratio at 20 mg/kg, po measured at 1 hrs by LCMS analysis; format: ADME, organism-based; method in brief: as §1
# [12] = target: T1, Protein cereblon/Androgen receptor; assay: Protac activity at CRBN/AR in human VCaP cells assessed as reduction in AR protein level at 0.1 nM after 24 hrs by Western blot analysis relative to control; format: cell-based; method in brief: as §2
# [13] = Drug distribution in CB17:SCID mouse xenografted with human VCaP cells assessed as prostate gland to plasma ratio at 20 mg/kg, po measured at 6 hrs by LCMS analysis; format: ADME, organism-based; method in brief: as §1
# [14] = Drug distribution in tumor of CB17:SCID mouse xenografted with human VCaP cells at 20 mg/kg, po measured at 24 hrs by LCMS analysis; format: ADME, organism-based, Neoplasm; settings: read-out: Drug uptake; method in brief: as §1
# [15] = Drug distribution in CB17:SCID mouse xenografted with human VCaP cells assessed as kidney to plasma ratio at 20 mg/kg, po measured at 24 hrs by LCMS analysis; format: ADME, organism-based; method in brief: as §1
# [16] = Drug distribution in CB17:SCID mouse xenografted with human VCaP cells assessed as heart to plasma ratio at 20 mg/kg, po measured at 24 hrs by LCMS analysis; format: ADME, organism-based; method in brief: as §1
# [17] = system: LNCaP; assay: Potency index, ratio of ARV-110 IC50 to compound IC50 for reduction in AR degradation human LNCaP cells after 24 hrs by Western blot analysis; format: functional
# [18] = target: T1, Protein cereblon/Androgen receptor; assay: Protac activity at CRBN/AR in human MDA-PCa-2b cells assessed as reduction in AR protein level at 1 nM after 24 hrs by Western blot analysis relative to control; format: cell-based; method in brief: as §2
# [19] = system: Protein cereblon/Androgen receptor (Homo sapiens), P10275+Q96SW2 [T878A]; assay: Protac activity at CRBN/AR T878A mutant in human LNCaP cells assessed as reduction in AR protein level at 100 nM after 3 hrs in presence of MG-132 by Western blot analysis
# [20] = target: T1, Protein cereblon/Androgen receptor; assay: Protac activity at CRBN/AR in human 22Rv1 cells assessed as reduction in AR protein level at 0.1 nM after 24 hrs by Western blot analysis relative to control; format: cell-based; method in brief: as §2
# [21] = Drug distribution in CB17:SCID mouse xenografted with human VCaP cells assessed as kidney to plasma ratio at 20 mg/kg, po measured at 1 hrs by LCMS analysis; format: ADME, organism-based; method in brief: as §1
# [22] = target: T1, Protein cereblon/Androgen receptor; assay: Protac activity at CRBN/AR in human VCaP cells assessed as reduction in AR protein level at 100 nM after 3 hrs in presence of MLN4924 by Western blot analysis
# [23] = system: VCaP; assay: Antitumor activity against human VCaP cells xenografted in CB17:SCID mouse assessed as reduction in AR protein level in tumor at 20 mg/kg, po measured for 6 to 24 hrs by Western blot analysis; format: functional, organism-based; settings: time 6-24 hrs
# Method in brief: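 VCaP xenografts in male CB17 SCID mice grown to about 200 mm3; single oral gavage dose of 20 mg/kg in 100% PEG200; tumors collected at 6 and 24 h, RIPA lysates blotted for AR with GAPDH as loading control, band intensity normalised to loading control.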
# [24] = system: Protein cereblon/Androgen receptor (Homo sapiens), P10275+Q96SW2 [T878A]; assay: Protac activity at CRBN/AR T878A mutant in human LNCaP cells assessed as maximal AR degradation at 0.3 nM after 24 hrs by Western blot analysis relative to control; format: cell-based; method in brief: as §2
# [25] = system: VCaP; assay: Antitumor activity against human VCaP cells xenografted in CB17:SCID mouse assessed as tumor growth inhibition at 40 mg/kg, po treated for 37 days relative to control; format: functional; settings: 888 h, time 37 day, read-out: TGI
# [26] = Drug distribution in liver of CB17:SCID mouse xenografted with human VCaP cells at 20 mg/kg, po measured at 6 hrs by LCMS analysis; format: ADME, organism-based; settings: read-out: Drug uptake; method in brief: as §1
smiles,measurement,setting,value
CN(c1ccc(C#N)c(Cl)c1)[C@H]1CC[C@H](NC(=O)c2ccc(N3CCN(C4CN(c5ccc6c(c5)C(=O)N(C5CCC(=O)NC5=O)C6=O)C4)CC3)cc2)CC1 (stereo partly specified),Kp at 24 h,[1],0.5
same,concentration at 1 h,[2],25 ng/g
same,concentration at 24 h,[3],683 ng/g
same,Ratio,[4],1000
same,Activity,[5],inactive
same,concentration at 1 h,[6],70 ng/mL
same,concentration at 1 h,[7],47 ng/g
same,Emax,[8],> 95%
same,Activity,[9],inactive
same,concentration at 1 h,[10],2640 ng/g
same,Kp at 1 h,[11],37.7
same,inhibition,[12],> 80%
same,Kp at 6 h,[13],0.6
same,concentration at 24 h,[14],301 ng/g
same,Kp at 24 h,[15],1.7
same,Kp at 24 h,[16],3.2
same,Ratio,[17],10
same,inhibition,[18],> 80%
same,Activity,[19],inactive
same,inhibition,[20],> 80%
same,Kp at 1 h,[21],6.2
same,Activity,[22],inactive
same,inhibition,[23],Active
same,Emax,[24],> 95%
same,inhibition in vivo at 40 mg/kg,[25],65.9%
same,concentration at 6 h,[26],3510 ng/g
